Compound activity from PubChem BioAssay.
OX1R antag-1: OX1R (HCRTR1) antagonists, primary screen, fluorescence, CHO/OX1R cells, Fluo-8 calcium, orexin A. Orexin/Hypocretin receptor type 1 (Homo sapiens), O43613. Fluo-8 calcium fluorescence. inhibition, % at 5 µM. 0.43% of 330,000 active. AID 434989, 2010;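 active means inhibition above its plate's threshold, mean inhibition of all tested compounds on the plate plus 3 SD, cut at about 37% in these data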;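 further: 0% = orexin A challenge wells and 100% = SB-334867-A antagonist wells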
TAAR1 agonist: human TAAR1 agonists, primary screen, Fluo-8 calcium fluorescence, CHO RD-HGA16 cells. Trace amine-associated receptor 1 (Homo sapiens), Q96RJ0. vehicle wells 0%, saturating PEA agonist 100%. activation, % at 3 µM. 0.99% of 360,000 active. AID 624467, 2012;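 active means activation above the mean activation of all test compounds in the run plus 3 SD, cut at about 38% in these data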
Target sequence (Q96RJ0 whole entry, looked up): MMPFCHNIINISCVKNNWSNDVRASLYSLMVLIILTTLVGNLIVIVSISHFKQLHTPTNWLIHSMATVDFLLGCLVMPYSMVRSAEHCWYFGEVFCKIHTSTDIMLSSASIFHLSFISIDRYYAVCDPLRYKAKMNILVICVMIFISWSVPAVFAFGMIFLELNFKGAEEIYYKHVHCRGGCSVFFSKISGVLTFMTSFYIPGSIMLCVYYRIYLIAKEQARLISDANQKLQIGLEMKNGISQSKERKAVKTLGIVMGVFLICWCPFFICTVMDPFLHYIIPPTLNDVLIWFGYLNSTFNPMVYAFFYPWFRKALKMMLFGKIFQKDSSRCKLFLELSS
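Repeats: no replicates (n 1) | Material: CHO-derived RD-HGA16 cells with stable Gα16 and human TAAR1 | Technique: Kinetic Fluo-8 calcium fluorescence | Schedule: 17-24 h seeding, 75 min 37 °C dye, 30 min RT | Evaluation: % activation from peak over basal fluorescence ratio, DMSO-to-PEA scaled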
GPR7 antag: GPR7 receptor antagonists, primary screen, cell-based, fluorescence, single concentration. Neuropeptides B/W receptor type 1 (Homo sapiens), P48145. GPR7-expressing cells, fluorescence antagonist assay. inhibition, % at 4.4 µM. 1.1% of 290,000 active; in the data active means inhibition above about 16%, passing the limit was not always enough;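 further: cells stimulated with the agonist NPW; 0% = agonist with vehicle and 100% = vehicle without agonist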
CHO parental Ca: ATP-evoked calcium signal inhibitors, parental CHO, primary screen, counter-screen for OX1R antagonist project, cell-based, fluorescence, Fluo-8 calcium dye | parental CHO-K1, ATP-induced calcium, Fluo-8 fluorescence | AID 463079, 2010 | inhibition, % at 5.6 µM | 0.63% of 330,000 active;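 active means inhibition above that plate's mean sample inhibition plus 3 SD, cut at about 26% in these data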;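 further: 0% = ATP-challenged DMSO wells and 100% = DMSO wells without ATP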
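material = parental CHO cells | also added = ATP as calcium-mobilizing challenge | dosing = single point at 5.6 µM | detection = intracellular calcium via Fluo-8 no-wash fluorescent dye | read-out = % inhibition | benchmarks = low control ATP plus DMSO, high control DMSO only | repeats = one well per compound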
TAAR1 antagonist: human TAAR1 antagonists, primary screen, Fluo-8 calcium fluorescence, CHO RD-HGA16 cells. antagonist. inhibition, % at 3 µM. 1.5% of 360,000 active;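 active means inhibition above a per-plate cutoff, the mean inhibition of test compounds on that plate plus 3 SD, cut at about 49% in these data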;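 further: 0% = DMSO plus EC80 beta-PEA response and 100% = DMSO alone without agonist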
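Test system: CHO RD-HGA16 cells bearing hTAAR1 | Reagent: β-PEA, EC80 | Compound dosing: 3 µM, single point | Schedule: Dye loading 75 min at 37 °C, then 30 min room temperature | Signal: Calcium fluorescence with Fluo-8 | Evaluation: Percent inhibition of PEA-evoked calcium signal, max/basal emission ratio | Control set: DMSO-only wells and EC80 β-PEA-stimulated wells | Repeats: Singlicate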
OX1R antag-2: antagonists of human orexin 1 receptor (OX1R); OX1R-expressing cells, FRET antagonist read-out; 1.8% of 330,000 active; inhibition, % at 6.6 µM; Orexin/Hypocretin receptor type 1 (Homo sapiens), O43613; AID 485270, 2010; in the data active means inhibition mostly above about 38%, no sharp cut-off; inactive means mostly below about 40%;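 further: 0% = agonist challenge alone and 100% = reference antagonist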
An asterisk follows results filed as active; / = no result shown. Rows were chosen to be rich in hits. Some 4.6% of all compounds tested hit in one or more screens of this group.

SMILES | OX1R antag-1 | TAAR1 agonist | GPR7 antag | CHO parental Ca | TAAR1 antagonist | OX1R antag-2
NS(=O)(=O)c1ccc(NC(=O)COc2ccc(C(=O)c3ccc(F)cc3)cc2)cc1 | 17 | 5 | 2 | 34* | 33 | 9
Cc1cccc(/C=C/c2onc(C)c2[N+](=O)[O-])n1 | -12 | -1 | / | -11 | -5 | 65*
Clc1cccc(CN2CCN(c3ncc(Cc4ccccc4)cn3)CC2)c1Cl | / | -1 | / | / | -10 | /
CCOc1ccc(/C=N/NC(=O)c2ccccc2Cl)cc1CN1CC2CC(C1)c1cccc(=O)n1C2 (centres undefined) | -15 | -2 | / | -30 | 8 | 37*
Cc1cc(C)nc(-n2nc(C)c(Br)c2Nc2ccc(Br)cc2)n1 | -39 | 10 | 2 | -24 | -10 | 11
O=C(CN1C(=O)c2ccc([N+](=O)[O-])cc2C1=O)NC1CCCCCC1 | -11 | 0 | / | -9 | -3 | 65*
COc1ccc(N2CCN(C(=O)Cc3ccc(Br)cc3)CC2)cc1 | -20 | -2 | 2 | -6 | -21 | 10
Clc1nssc1=Nc1ccc(Br)cc1 | / | 42* | -8 | / | 32 | /
C#CCN1C(=O)S/C(=C/C=C/c2ccc(N(C)C)cc2)C1=O | 79* | 24 | 15 | 72* | 34 | 21
Cc1ccc(NC(=O)c2cccc(S(=O)(=O)NCc3ccccc3)c2)nc1 | 1 | 6 | / | 12 | -2 | 59*
CC(C)COc1cccc(C(=O)NC(=S)NCc2cccnc2)c1 | -33 | -2 | -4 | -18 | -47 | 5
NC(C(=O)O)C1ON=C(Cl)C1O (centres undefined) | / | 0 | / | / | 7 | /
Cc1nn(C(=O)c2cc([N+](=O)[O-])ccc2Cl)c(C)c1Br | -13 | 3 | 5 | -11 | -9 | 22
Cc1ccccc1NS(=O)(=O)c1ccc(NC(=O)CSCc2ccc(Br)cc2)cc1 | 15 | 25 | 18 | 31* | 28 | 23
Cc1csc(NC(=O)CCc2nc3ccccc3s2)n1 | -16 | 3 | -15 | -30 | -8 | 30
COc1ccc(NC(=O)NC(=O)c2cc(OCC(F)(F)F)ccc2OCC(F)(F)F)cc1 | -14 | 0 | -2 | -20 | -4 | 17
Cc1nc(SCc2nc3ccccc3[nH]2)c2oc3ccccc3c2n1 | -8 | 13 | -2 | -33 | 16 | 79*
O=C(Cn1cnc2c(NCc3ccccc3)ncnc21)NCCCN1CCCC1=O | -7 | 1 | / | -8 | -2 | 7
Cc1n[nH]c(=O)nc1NCCc1ccccc1 | -2 | 40* | 3 | 5 | 0 | 16
O=C(CNC(=O)c1cc(-c2ccccc2)nn1-c1ccccc1)Nc1ccccc1Br | / | 5 | / | / | 14 | /
C=C(C)CNC(=S)N1CCNC(=O)C1CC(=O)OC (centres undefined) | -2 | 2 | -6 | -5 | -13 | 5
COc1ccc(NC(=O)c2cc(-c3ccco3)on2)cc1 | 5 | 2 | 7 | 64* | -26 | 15
Cc1ccc(NC(=O)c2ccc([N+](=O)[O-])o2)c(C)c1 | -11 | 3 | -14 | -2 | 3 | 29
O=C(c1ccc(N2CCCCC2)c([N+](=O)[O-])c1)N1CCN(c2ccccn2)CC1 | -18 | -2 | -15 | -23 | 15 | 20
Cc1cccc(C)c1NC(=O)c1ccc(N2CCCC2=O)cc1 | -2 | 0 | / | -3 | -6 | 2
CCOc1ccc(CC(=O)NNC(=O)/C=C/C(=O)O)cc1 | -23 | 9 | 3 | -16 | -15 | 17
Cc1[nH]c2c(C)cccc2c1CCNC(=O)c1ccc2c(c1[N+](=O)[O-])C(=O)c1ccccc1C2=O | 5 | 4 | -3 | 2 | 20 | 75
Cc1ccc(CNCc2cc(Cl)ccc2O)cc1 | -5 | 38* | / | -19 | 8 | 20
